Experiments:
Neutrophil [1] = assay: Proinflammatory activity in human neutrophils assessed as superoxide anion generation at 10 uM incubated for 5 mins by spectrophotometric method relative to control; type: ADME, cell-based
In short: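 Neutrophils at 3 × 10^5/mL in Ca2+-free HBSS pH 7.4, supplemented with 0.5 mg/mL ferricytochrome c and 1 mM Ca2+. Equilibrated 2 min at 37 °C, then exposed to compound at 10 μM for 5 min without fMLF/CB. SOD-inhibitable cytochrome c reduction followed continuously at 550 nm with stirring; expressed versus fMLF/CB-activated response as 100%. Means ± SEM, n = 3−5.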

Neutrophil [2] = assay: Proinflammatory activity in human neutrophils assessed as elastase release by measuring degranulation of azurophilic granules using MeOSuc-Ala-Ala-ProVal-p-nitroanilide as substrate incubated for 5 mins relative to control; type: cell-based
In short: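 Neutrophils isolated from human blood by dextran sedimentation, Ficoll-Hypaque centrifugation and hypotonic erythrocyte lysis, >98% viable by trypan blue, held in Ca2+-free HBSS pH 7.4 at 4 °C. Cells at 3 × 10^5/mL with 100 μM substrate, equilibrated 2 min at 37 °C, then compound at 10 μM for 5 min without fMLF/CB. A405 monitored continuously; expressed versus fMLF/CB-stimulated release taken as 100%.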

A549 = assay: Cytotoxicity against human A549 cells assessed as reduction in cell viability after 72 hrs by MTT assay; type: functional, cell-based; conditions: A549, 72 h
Neutrophil [3] = assay: Anti-inflammatory activity in human neutrophils assessed as inhibition of fMLF/CB-induced elastase release by measuring degranulation of azurophilic granules using MeOSuc-Ala-Ala-ProVal-p-nitroanilide as substrate preincubated for 5 mins followed by CB/fMLF stimulation; type: functional, cell-based
In short: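 Neutrophils from human blood (dextran sedimentation, Ficoll-Hypaque, hypotonic lysis of red cells; >98% viable by trypan blue) held in Ca2+-free HBSS pH 7.4 at 4 °C. Cells at 3 × 10^5/mL with 100 μM substrate, 2 min at 37 °C, compound 5 min, then fMLF 100 nM/CB 0.5 μg/mL. A405 followed continuously. Expressed as % of drug-free fMLF/CB control; three repeats.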

Neutrophil [4] = assay: Proinflammatory activity in human neutrophils assessed as superoxide anion generation at 10 uM preincubated for 5 mins followed by CB addition measured after 3 mins by spectrophotometric method relative to control; type: ADME, cell-based; conditions: 0.05 h
In short: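 Cytochrome c reduction at 550 nm as above (0.5 mg/mL ferricytochrome c, 1 mM Ca2+, 37 °C, 3 × 10^5 neutrophils/mL). Compound 10 μM given without fMLF/CB stimulation, or with CB only. Expressed relative to the fMLF/CB response taken as 100%. Means ± SEM, n = 3−5.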

HepG2 = assay: Cytotoxicity against human HepG2 cells assessed as reduction in cell viability after 72 hrs by MTT assay; type: functional, cell-based; conditions: HepG2, 72 h
Neutrophil [5] = assay: Anti-inflammatory activity in human neutrophils assessed as inhibition of fMLF/CB-induced superoxide anion generation preincubated for 5 mins followed by CB stimulation for 3 mins and subsequent fMLF stimulation for 10 mins by spectrophotometric method; type: functional, cell-based
In short: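 Same neutrophil preparation. Cells at 3 × 10^5/mL with 0.5 mg/mL ferricytochrome c and 1 mM Ca2+, 2 min at 37 °C, then compound or DMSO 5 min, CB 1 μg/mL 3 min, fMLF 100 nM 10 min. SOD-inhibitable cytochrome c reduction read continuously at 550 nm with stirring. Means ± SEM, n = 3−5.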

Structure (SMILES) | Activity (Neutrophil [1]) | Activity (Neutrophil [2]) | IC50 (A549) | IC50 (Neutrophil [3]) | Activity (Neutrophil [4]) | IC50 (HepG2) | IC50 (Neutrophil [5])
CCCCCCCCCCCCCC(=O)O[C@@H]1[C@@H](C)[C@@]2(O)[C@@H](C=C(CO)C[C@]3(O)C(=O)C(C)=C[C@@H]23)[C@@H]2C(C)(C)[C@]12OC(C)=O [PHORBOL MYRISTATE ACETATE] | 102.7% | 44.2% | – | – | – | – | –
CCCCCCCC/C=C\CCCCCCCC(=O)OCC(CO)OC(=O)CCCCCCCCCCCCCCC (stereo unspecified) | – | – | > 10 µM | > 10 µM | 74.5% | > 10 µM | –
CCCCCCC[C@H](O)[C@@H](O)/C=C/C=C/C(=O)O[C@@H]1[C@@H](C)[C@@]2(O)[C@@H](C=C(CO)C[C@]3(O)C(=O)C(C)=C[C@@H]23)[C@@H]2C(C)(C)[C@]12OC(C)=O | 107.1% | 9.2% | > 10 µM | – | – | > 10 µM | –
CCCCCCCC(=O)O[C@@]12C[C@@H](C)[C@@]3(O)[C@@H](C=C(CO)C[C@]4(O)C(=O)C(C)=C[C@@H]34)[C@@H]1C2(C)C | 109.6% | – | > 10 µM | 2.1 µM | – | > 10 µM | –
CCCCCCC[C@@H](O)[C@@H](O)/C=C/C=C/C(=O)O[C@@H]1[C@@H](C)[C@@]2(O)[C@@H](C=C(CO)C[C@]3(O)C(=O)C(C)=C[C@@H]23)[C@@H]2C(C)(C)[C@]12OC(C)=O | 106% | 10.5% | > 10 µM | – | – | > 10 µM | –
CCCCCCCCCC(=O)O[C@@]12C[C@@H](C)[C@@]3(O)[C@@H](C=C(CO)C[C@]4(O)C(=O)C(C)=C[C@@H]34)[C@@H]1C2(C)C | 95.3% | – | > 10 µM | 0.8 µM | – | > 10 µM | –
CCCCCCCC/C=C\CCCCCCCC(=O)OCC(O)COC(=O)CCCCCCC/C=C\CCCCCCCC | – | – | > 10 µM | > 10 µM | – | > 10 µM | > 10 µM
CCCCCCCC/C=C\CCCCCCCC(=O)OCC1=C[C@H]2[C@@H]3C(C)(C)[C@]3(OC(C)=O)C[C@@H](C)[C@]2(O)[C@@H]2C=C(C)C(=O)[C@@]2(O)C1 | 18.1% | – | > 10 µM | > 10 µM | – | > 10 µM | –
O=c1cc(N2CCOCC2)oc2c(-c3ccccc3)cccc12 [LY-294002] | – | – | – | 3.3 µM | – | – | 1.8 µM
CC(=O)O[C@@]12[C@H](OC(=O)/C=C/C=C/C=O)[C@@H](C)[C@@]3(O)[C@@H](C=C(CO)C[C@]4(O)C(=O)C(C)=C[C@@H]34)[C@@H]1C2(C)C | 106.1% | – | > 10 µM | 2.7 µM | – | > 10 µM | –
